Results as given in ChEMBL document CHEMBL4330158, “Prenylated Flavonoids from the Roots and Rhizomes of Sophora tonkinensis and Their Effects on the Expression of Inflammatory Mediators and Proprotein Convertase Subtilisin/Kexin Type 9” (J Nat Prod, 2019).
The source made the active and inactive calls. The calls are words filed in the database; no cut-off is given here.

Columns and labels:
[1] = test system: HepG2 (Homo sapiens); assay: Inhibition of PCSK9 mRNA level in human HepG2 cells at 20 uM by qRT-PCR assay relative to control
[2] = test system: HepG2 (Homo sapiens); assay: Inhibition of PCSK9 protein synthesis in human HepG2 cells by immunoblot analysis
[3] = test system: RAW264.7; assay: Cytotoxicity against mouse RAW264.7 cells assessed as reduction in cell viability at 20 uM by MTT assay; format: cell-based; conditions: raw264.7, 20 µM
How it was run: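 Viability was read by MTT assay in triplicate, with cells cultured at 37 °C in humidified 5% CO2.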

[4] = test system: RAW264.7; assay: Anti-inflammatory activity in mouse RAW264.7 cells assessed as inhibition of LPS-induced TNF mRNA level at 2 to 50 uM after 6 hrs by qRT-PCR assay; format: functional, cell-based
How it was run: (§1)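 RAW264.7 macrophages were grown in RPMI 1640 with 10% FBS at 37 °C and 5% CO2, then stimulated with LPS for 6 h. Total RNA was extracted with Trizol, and 1 μg was reverse-transcribed with oligo-dT at 42 °C for 1 h. SYBR Green qPCR ran 40 cycles of 95 °C 10 s and 55 °C 30 s. Levels were normalized to GAPDH by 2−ΔΔCT and given as mean ± SEM.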

[5] = test system: RAW264.7; assay: Anti-inflammatory activity in mouse RAW264.7 cells assessed as inhibition of LPS-induced IL-1beta mRNA level at 2 to 50 uM after 6 hrs by qRT-PCR assay; format: functional, cell-based
How it was run: as §1

[6] = test system: RAW264.7; assay: Anti-inflammatory activity in mouse RAW264.7 cells assessed as inhibition of LPS-induced NO production by Griess assay; format: functional, cell-based
How it was run: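 Murine RAW264.7 macrophages were kept in RPMI 1640 with 10% FBS and penicillin/streptomycin at 37 °C and 5% CO2. NO production was taken as the nitrite concentration in the culture medium, measured by the Griess reaction.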

[7] = test system: RAW264.7; assay: Anti-inflammatory activity in mouse RAW264.7 cells assessed as inhibition of LPS-induced CSF2 mRNA level at 2 to 50 uM after 6 hrs by qRT-PCR assay; format: functional, cell-based
How it was run: as §1

[8] = test system: RAW264.7; assay: Anti-inflammatory activity in mouse RAW264.7 cells assessed as inhibition of LPS-induced IL-1beta mRNA level at 2 to 10 uM after 6 hrs by qRT-PCR assay; format: functional, cell-based
How it was run: as §1

[9] = test system: RAW264.7; assay: Anti-inflammatory activity in mouse RAW264.7 cells assessed as inhibition of LPS-induced TNF mRNA level at 2 to 10 uM after 6 hrs by qRT-PCR assay; format: functional, cell-based
How it was run: as §1

[10] = test system: RAW264.7; assay: Anti-inflammatory activity in mouse RAW264.7 cells assessed as inhibition of LPS-induced CSF2 mRNA level at 2 to 10 uM after 6 hrs by qRT-PCR assay; format: functional, cell-based
How it was run: as §1

[11] = test system: HepG2 (Homo sapiens); assay: Induction of ACC phosphorylation in human HepG2 cells at 4 to 20 uM by Western blot analysis

Structure (SMILES) | inhibition at 20 µM [1] | IC50 [2] | Activity [3] | IC50 [6] | other results
COc1ccc2cc3[n+](cc2c1OC)CCc1cc2c(cc1-3)OCO2 [BERBERINE] | 67% | 6.9 µM | – | – | –
CC(C)=CCc1c(O)c(CC=C(C)C)c2c(c1O)C(=O)C[C@@H](c1ccc(O)cc1)O2 [LONCHOCARPOL A] | 67.2% | – | Toxic | – | –
COc1ccc(-c2coc3c(CC=C(C)C)c(OC)ccc3c2=O)cc1 | – | – | Non-Toxic | 6.2 µM | inhibition [4]: Active; inhibition [5]: inactive; inhibition [7]: Active
COc1ccc([C@@H](CO)C(=O)c2cc(CC=C(C)C)c(OC)cc2O)cc1 | – | – | Non-Toxic | 8.1 µM | inhibition [8]: Active; inhibition [9]: inactive; inhibition [10]: Active
CC(C)=CCc1c(O)ccc2c1OC[C@H]1c3ccc4c(c3O[C@@H]21)OC(C)(C)C=C4 [ERYBREADIN D] | 44% | 7.8 µM | – | – | Activity [11]: Active
